Measured values reported in ChEMBL document CHEMBL1153723, “Cytotoxic effects of cardiac glycosides in colon cancer cells, alone and in combination with standard chemotherapeutic drugs” (J Nat Prod, 2009).
The source made the active and inactive calls. The calls are words filed in the database; no cut-off is given here.

What was measured:
[1] = Cytotoxicity against human CC20 cells assessed as survival index at 10 uM after 72 hrs by FMCA method; format: functional; conditions: CC20, 72 h, read-out: Survival
Outline: (§1)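 Library screen by FMCA at a final 10 µM (10 mM DMSO stocks diluted in PBS); 5000 cells/well, 72 h at 37 °C, then fluorescein diacetate for 50 min with fluorescence at 485/520 nm. Survival index is well fluorescence as % of control wells after blank subtraction. QC required signal/blank >10 and CV <30% in control and blank wells.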

HCT-116 [2] = experiment: Cytotoxicity against human HCT116 cells assessed as survival index at 10 uM after 72 hrs by FMCA method; format: functional; conditions: HCT-116, 72 h, read-out: Survival; outline: as §1
HT-29 [3] = experiment: Cytotoxicity against human HT-29 cells assessed as survival index at 10 uM after 72 hrs by FMCA method; format: functional; conditions: HT-29, 72 h, read-out: Survival; outline: as §1
HCT-116 [4] = experiment: Cytotoxicity against human HCT116 cells after 72 hrs by FMCA method; format: functional, cell-based; conditions: HCT-116, 72 h
Outline: (§2)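 FMCA: cells seeded at 5000/well onto compound plates at nine concentrations (1:2 serial dilutions in PBS from DMSO solutions), in duplicate, for 72 h at 37 °C. Then washed, given fluorescein diacetate for 50 min at 37 °C, and fluorescence read at 485/520 nm. HT29 and CC20 were grown in DMEM, HCT116 in McCoy's 5A. IC50 from nonlinear regression of log concentration–effect curves; three independent experiments, mean ± SEM.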

[5] = Cytotoxicity against human CC20 cells after 72 hrs by FMCA method; format: functional, cell-based; conditions: CC20, 72 h; outline: as §2
HT-29 [6] = experiment: Cytotoxicity against human HT-29 cells after 72 hrs by FMCA method; format: functional, cell-based; conditions: HT-29, 72 h; outline: as §2
HeLa = experiment: Inhibition of TNF-alpha-stimulated NF-kappaB translocation from cytoplasm to nucleus in human HeLa cells at 0.4 to 10 uM; format: functional, cell-based
Outline: (§3)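 NF-κB activation high-content kit run per manufacturer: TNF-α-stimulated cells treated at 0.4, 2 and 10 µM (or 0.2, 1 and 5 µM). Cytoplasm-to-nucleus translocation of NF-κB quantified by automated imaging (ArrayScan). TNF-α and bortezomib served as controls.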

[7] = Inhibition of Na+/K+ ATPase relative to digoxin
[8] = Cytotoxicity against human colon cancer cells after 72 hrs by FMCA method; format: functional, cell-based; conditions: Primary cultures of tumor cells from patients
HT-29 [9] = experiment: Cytotoxicity against human HT-29 cells after 72 hrs by FMCA method relative to digoxin; format: functional
HT-29 [10] = experiment: Inhibition of TNF-alpha-stimulated NF-kappaB translocation from cytoplasm to nucleus in human HT-29 cells at 0.4 to 10 uM; format: functional, cell-based; outline: as §3
HCT-116 [11] = experiment: Cytotoxicity against human HCT116 cells after 72 hrs by FMCA method relative to digoxin; format: functional
MCF7 = experiment: Inhibition of TNF-alpha-stimulated NF-kappaB translocation from cytoplasm to nucleus in human MCF7 cells at 0.4 to 10 uM; format: functional, cell-based; outline: as §3
[12] = Cytotoxicity against human CC20 cells after 72 hrs by FMCA method relative to digoxin; format: functional

SMILES | viability at 10 µM [1] [%] | viability at 10 µM (HCT-116 [2]) [%] | viability at 10 µM (HT-29 [3]) [%] | IC50 (HCT-116 [4]) [nM] | IC50 [5] [nM] | IC50 (HT-29 [6]) [nM] | inhibition (HeLa) | Activity [7] | IC50 [8] [nM] | Activity (HT-29 [9]) | inhibition (HT-29 [10]) | Activity (HCT-116 [11]) | inhibition (MCF7) | Activity [12]
C[C@]12CC[C@H](O)C[C@H]1CC[C@@H]1[C@@H]2CC[C@]2(C)[C@@H](C3=CC(=O)OC3)[C@@H](O)C[C@]12O [GITOXIGENIN] | 54 | 63 | 81 |  |  |  |  |  |  |  |  |  |  | 
CC(=O)O[C@H]1C[C@H](O[C@H]2[C@@H](O)C[C@H](O[C@H]3[C@@H](O)C[C@H](O[C@H]4CC[C@@]5(C)[C@H](CC[C@@H]6[C@@H]5C[C@@H](O)[C@]5(C)[C@@H](C7=CC(=O)OC7)CC[C@]65O)C4)O[C@@H]3C)O[C@@H]2C)O[C@H](C)[C@H]1O[C@@H]1O[C@H](CO)[C@@H](O)[C@H](O)[C@H]1O [LANATOSIDE C] | 2 | 5 | 40 |  |  |  |  |  |  |  |  |  |  | 
C[C@]12CC[C@H]3[C@@H](CC[C@]4(O)C[C@@H](O)CC[C@]34C=O)[C@@]1(O)CC[C@@H]2C1=CC(=O)OC1 [STROPHANTHIDIN] | 3 | 21 | 58 |  |  |  |  |  |  |  |  |  |  | 
C[C@]12CC[C@H](O)C[C@H]1CC[C@@H]1[C@@H]2[C@H](O)C[C@]2(C)[C@@H](C3=CC(=O)OC3)CC[C@]12O [SARMENTOGENIN] | 4 | 26 | 63 |  |  |  |  |  |  |  |  |  |  | 
C[C@@H]1O[C@@H](O[C@H]2C[C@@H](O)[C@]3(CO)[C@H]4[C@H](O)C[C@]5(C)[C@@H](C6=CC(=O)OC6)CC[C@]5(O)[C@@H]4CC[C@]3(O)C2)[C@H](O)[C@H](O)[C@H]1O [OUABAIN] | 3 | 4 | 22 |  |  |  |  |  |  |  |  |  |  | 
CO[C@H]1[C@H](O)[C@H](O[C@H]2CC[C@@]3(C)[C@H](CC[C@@H]4[C@@H]3CC[C@]3(C)[C@@H](C5=CC(=O)OC5)CC[C@]43O)C2)O[C@@H](C)[C@@H]1O [NERIIFOLIN] | 2 | 3 | 19 |  |  |  |  |  |  |  |  |  |  | 
CO[C@H]1[C@H](O)[C@H](O[C@H]2CC[C@@]3(C=O)[C@H](CC[C@@H]4[C@@H]3CC[C@]3(C)[C@@H](C5=CC(=O)OC5)CC[C@]43O)C2)O[C@@H](C)[C@@H]1O [PERUVOSIDE] | 2 | 3 | 24 |  |  |  |  |  |  |  |  |  |  | 
C[C@@H]1CC[C@@]2(OC1)O[C@H]1[C@@H](O)[C@H]3[C@@H]4CC[C@H]5C[C@@H](O[C@@H]6O[C@H](CO)[C@H](O[C@@H]7O[C@H](CO)C(O)[C@H](O[C@@H]8OC[C@@H](O)[C@H](O)[C@H]8O)[C@H]7O[C@@H]7O[C@H](CO)[C@H](O)[C@H](O[C@@H]8O[C@H](CO)[C@@H](O)[C@H](O)[C@H]8O)[C@H]7O)[C@H](O)[C@H]6O)[C@H](O)C[C@]5(C)[C@H]4CC[C@]3(C)[C@H]1[C@@H]2C (stereo partly drawn) [DIGITONIN] | 88 | 62 | 74 | 8700 | 9600 | 5600 |  |  |  |  |  |  |  | 
CC(=O)O[C@H]1CC[C@@]2(C)[C@H](CC[C@@H]3[C@@H]2CC[C@]2(C)[C@@H](C4=CC(=O)OC4)[C@@H](OC(C)=O)C[C@]32O)C1 [GITOXIGENIN DIACETATE] | 2 | 17 | 40 |  |  |  |  |  |  |  |  |  |  | 
C[C@H]1O[C@@H](O[C@H]2[C@@H](O)C[C@H](O[C@H]3[C@@H](O)C[C@H](O[C@H]4CC[C@@]5(C)[C@H](CC[C@@H]6[C@@H]5C[C@@H](O)[C@]5(C)[C@@H](C7=CC(=O)OC7)CC[C@]65O)C4)O[C@@H]3C)O[C@@H]2C)C[C@H](O)[C@@H]1O [DIGOXIN] | 1 | 4 | 24 | 270 | 240 | 1400 | inactive | 1 | 100 | 1 | inactive | 1 | inactive | 1
CO[C@H]1C[C@H](O[C@H]2CC[C@@]3(C)[C@H](CC[C@@H]4[C@@H]3CC[C@]3(C)[C@@H](C5=CC(=O)OC5)[C@@H](OC(C)=O)C[C@]43O)C2)O[C@@H](C)[C@@H]1O [OLEANDRIN] | 2 | 3 | 20 | 80 | 90 | 440 | inactive | 0.42 |  | 0.31 | inactive | 0.3 | inactive | 0.38
C[C@H]1O[C@@H](O[C@H]2[C@@H](O)C[C@H](O[C@H]3[C@@H](O)C[C@H](O[C@H]4CC[C@@]5(C)[C@H](CC[C@@H]6[C@@H]5CC[C@]5(C)[C@@H](C7=CC(=O)OC7)CC[C@]65O)C4)O[C@@H]3C)O[C@@H]2C)C[C@H](O)[C@@H]1O [DIGITOXIN] | 2 | 4 | 28 | 740 | 410 | 4070 | inactive | 0.3 | 100 | 2.91 | inactive | 2.74 | inactive | 1.71
C[C@@H]1O[C@@H](O[C@H]2CC[C@]3(C=O)[C@H]4CC[C@]5(C)[C@@H](C6=CC(=O)OC6)CC[C@]5(O)[C@@H]4CC[C@]3(O)C2)[C@H](O)[C@H](O)[C@H]1O [CONVALLATOXIN] | 1 | 3 | 20 | < 40 | < 40 | 550 |  |  |  | 0.39 |  | 0.04 |  | 0.03
CO[C@H]1C[C@H](O[C@H]2CC[C@]3(C=O)[C@H]4CC[C@]5(C)[C@@H](C6=CC(=O)OC6)CC[C@]5(O)[C@@H]4CC[C@]3(O)C2)O[C@H](C)[C@H]1O [CYMARIN] | 2 | 4 | 26 |  |  |  |  |  |  |  |  |  |  | 
C[C@@H]1O[C@@H](O[C@@H]2C=C3CC[C@@H]4[C@H](CC[C@]5(C)[C@@H](c6ccc(=O)oc6)CC[C@]45O)[C@@]3(C)CC2)[C@H](O)[C@H](O)[C@H]1O [PROSCILLARIDIN] | 3 | 1 | 18 | 60 | < 300 | 550 |  | 0.054 |  | 0.39 |  | 0.22 |  | 0.21
